In the library only some 3.4% were active in any assay of this set; here they are far more common.
VIM-2 inh – inhibitors of Pseudomonas aeruginosa VIM-2 metallo-beta-lactamase; 290,000 compounds, 0.89% hits; inhibition, % at 5.6 µM; purified VIM-2, nitrocefin hydrolysis, epi-absorbance fluorescence; AID 1527;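 active means inhibition above the mean of all tested compounds plus 3 SD, cutoff set per screening run, cut at about 7.5% in these data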;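 further: red hydrolysis product quenches plate fluorescence so inhibitors raise well fluorescence; 0% = enzyme with DMSO and 100% = DMSO without enzyme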
MEKK3 PB1 HTS – MEKK3-MEK5 PB1 interaction, increase or decrease | Q99759 | binding response (% of control), % at 10 µM | bead-based flow cytometry, Alexa488-MEK5 binding to MEKK3; actives lie on both sides; 0 = blocked by unlabeled MEK5, 100 = vehicle | 290,000 compounds, 1.4% hits;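 active means binding response more than 3 SD above or below the average of its plate-row segment, actives on both sides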;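 further: Alexa488 bead fluorescence after subtracting the streptavidin-only scavenger bead signal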
Target sequence (Q99759 whole entry, looked up): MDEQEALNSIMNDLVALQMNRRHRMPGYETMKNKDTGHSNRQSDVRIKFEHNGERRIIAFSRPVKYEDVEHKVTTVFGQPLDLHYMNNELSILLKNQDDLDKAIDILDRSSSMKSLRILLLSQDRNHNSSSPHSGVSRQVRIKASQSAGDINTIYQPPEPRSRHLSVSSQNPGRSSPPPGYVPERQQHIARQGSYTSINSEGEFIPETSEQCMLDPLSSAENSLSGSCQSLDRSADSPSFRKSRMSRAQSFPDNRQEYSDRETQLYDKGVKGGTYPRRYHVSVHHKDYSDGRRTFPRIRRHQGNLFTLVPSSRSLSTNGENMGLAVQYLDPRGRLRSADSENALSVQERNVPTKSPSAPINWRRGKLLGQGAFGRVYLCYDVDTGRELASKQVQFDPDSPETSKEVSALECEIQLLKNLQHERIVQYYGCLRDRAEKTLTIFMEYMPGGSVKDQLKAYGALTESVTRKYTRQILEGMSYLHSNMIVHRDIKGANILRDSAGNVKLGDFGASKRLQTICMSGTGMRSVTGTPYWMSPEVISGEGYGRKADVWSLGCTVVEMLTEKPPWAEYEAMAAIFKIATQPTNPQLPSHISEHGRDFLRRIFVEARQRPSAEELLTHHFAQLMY
MEKK2mut PB1 HTS – signal of MEK5 binding to mutant human MEKK2 PB1 domain; AID 1530; 290,000 compounds, 0.35% hits; percent response, % at 10 µM; bead flow cytometry, Alexa488-MEK5 binding to MEKK2 mutant; in the data active means percent response above about 24%, passing the limit was not always enough
IMP-1 inh – blocks Pseudomonas aeruginosa IMP-1 metallo-beta-lactamase. inhibition, % at 5.6 µM. purified IMP-1, nitrocefin hydrolysis, epi-absorbance fluorescence. 290,000 compounds, 0.45% hits;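 active means inhibition above the mean plus 3 SD of all compounds in the same screening run, cut at about 4.5% in these data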;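 further: 0% = IMP-1 with DMSO and 100% = DMSO wells lacking enzyme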
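System: Purified IMP-1 | Read-out basis: Percent enzyme inhibition | Controls: IMP-1 with DMSO as 0%, enzyme-free DMSO as 100% | Replicates: One well per compound | Doses: 5.6 µM nominal single concentration | Detection: Epi-absorbance fluorescence, 480 nm excitation, 530 nm emission | Incubation: 25 °C, 15 min preincubation, 25 min reaction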
MEKK2 WT-MEK5 – raises or lowers MEK5 binding to wildtype human MEKK2 PB1 domain | bead flow cytometry, Alexa488-MEK5 binding to MEKK2 WT; actives lie on both sides | 290,000 compounds, 1.1% hits | binding response (% of control), % at 10 µM; in the data active means binding response below about 67% or above about 130%
The depositor's hits bear a star; [ ] = another dose, or the depositor's remark.

`CCOc1ccc(C(=O)Nc2nnn(CC)n2)cc1` gave VIM-2 inh -3, MEKK3 PB1 HTS 105, MEKK2mut PB1 HTS 0, IMP-1 inh -5 and MEKK2 WT-MEK5 110.
For CCCCP(=O)(c1ccccn1)c1ccccn1 the results were VIM-2 inh -1 and IMP-1 inh -1.
For CCOC(=O)NC(=O)/C(C#N)=N\Nc1cccc(Cl)c1 the results were VIM-2 inh -3, MEKK3 PB1 HTS 107, MEKK2mut PB1 HTS 3, IMP-1 inh -4 and MEKK2 WT-MEK5 108.
For O=C(c1ccc(Br)cc1)N1CCC(C(=O)N2CCN(c3ccccc3)CC2)CC1 the results were VIM-2 inh -2, MEKK3 PB1 HTS 103, MEKK2mut PB1 HTS 5, IMP-1 inh -2 and MEKK2 WT-MEK5 101.
`O=C(NCCNc1ccc2ccccc2c1)c1cccn2c(=O)c3sccc3nc12` gave VIM-2 inh 8.1*, MEKK3 PB1 HTS 107, MEKK2mut PB1 HTS 4, IMP-1 inh -3 and MEKK2 WT-MEK5 104.
Screening CCn1c(=O)c2cc(C(=O)N3CCN(C)CC3)sc2c2ccccc21 returned VIM-2 inh 9.0*, MEKK3 PB1 HTS 106, MEKK2mut PB1 HTS 11, IMP-1 inh -2 and MEKK2 WT-MEK5 110.
Screening CN(C)/C(=N\S(=O)(=O)c1ccccc1)c1ccc([N+](=O)[O-])cc1 returned VIM-2 inh -3, MEKK3 PB1 HTS 113, MEKK2mut PB1 HTS 0, IMP-1 inh -5 and MEKK2 WT-MEK5 104.
Screening Cc1cc2c(c(=O)n1CCc1ccccc1)C(c1ccco1)C(C#N)=C(N)O2 (stereo not drawn) returned VIM-2 inh -1, MEKK3 PB1 HTS 104, MEKK2mut PB1 HTS 4, IMP-1 inh -2 and MEKK2 WT-MEK5 103.
Screening Cc1sc2c(=O)n3c(nc2c1C(=O)NC1CCCCC1)CCCCC3 returned VIM-2 inh -1, MEKK3 PB1 HTS 103, MEKK2mut PB1 HTS 9, IMP-1 inh -1 and MEKK2 WT-MEK5 108.
For Cc1ccc2cc(CN(C(=O)c3ccco3)c3ccccc3)c(=O)[nH]c2c1 the results were VIM-2 inh -6, MEKK3 PB1 HTS 93, MEKK2mut PB1 HTS -2, IMP-1 inh -3 and MEKK2 WT-MEK5 93.
Screening Cc1cc(C)nc(SCC(=O)N2CCOCC2)n1 returned VIM-2 inh 0, MEKK3 PB1 HTS 97, MEKK2mut PB1 HTS -5, IMP-1 inh 0 and MEKK2 WT-MEK5 96.
Screening Cn1nc(-c2ccc(C(=O)NCCO)cc2)c2ccccc2c1=O returned VIM-2 inh 10*, MEKK3 PB1 HTS 91, MEKK2mut PB1 HTS -14, IMP-1 inh -1 and MEKK2 WT-MEK5 93.
For Cn1ccnc1SCC(=O)NC1CCCC1 the results were VIM-2 inh 0, MEKK3 PB1 HTS 93, MEKK2mut PB1 HTS -12, IMP-1 inh 0 and MEKK2 WT-MEK5 89.
C#CCOCCOCCOCCNc1nc(N2CCN(C(=O)[C@H](CCC(=O)O)n3cc(C(N)CC(C)C)nn3)CC2)nc(N2CCN(C(=O)[C@H](Cc3cc4ccccc4[nH]3)n3cc(C(N)[C@H](C)CC)nn3)CC2)n1 (stereo partly drawn) was read as VIM-2 inh -1, MEKK3 PB1 HTS 100, MEKK2mut PB1 HTS 3, IMP-1 inh 0 and MEKK2 WT-MEK5 109.
CCCN1CCN(CCCNC(=O)c2ccc3c(c2)NC(=O)c2ccccc2S3)CC1 was read as VIM-2 inh 0, MEKK3 PB1 HTS 101, MEKK2mut PB1 HTS 3, IMP-1 inh -2 and MEKK2 WT-MEK5 109.
Screening COCCCNC(=S)NNC(=O)c1csc(C)n1 returned VIM-2 inh -2, MEKK3 PB1 HTS 103, MEKK2mut PB1 HTS 3, IMP-1 inh 8.7* and MEKK2 WT-MEK5 101.
For Cn1c(=O)[nH]c(=O)c2c1nc(NCCCn1ccnc1)n2Cc1ccc(F)cc1 the results were VIM-2 inh 2, MEKK3 PB1 HTS 117, MEKK2mut PB1 HTS 7, IMP-1 inh -4 and MEKK2 WT-MEK5 118.
`Cc1ccc2c(CSc3nc4nc(C)cc(C)n4n3)cc(=O)oc2c1` gave VIM-2 inh 0, MEKK3 PB1 HTS 94, MEKK2mut PB1 HTS -9, IMP-1 inh 0 and MEKK2 WT-MEK5 97.
COc1cc(/C=C(\C#N)C(=O)c2c[nH]c3ccccc23)cc(OC)c1O was read as VIM-2 inh -3, MEKK3 PB1 HTS 100, MEKK2mut PB1 HTS 5, IMP-1 inh 4.8* and MEKK2 WT-MEK5 100.
Screening Cc1[nH]c2ccccc2c1/C=N/Nc1ccc(F)cc1F returned VIM-2 inh 0, MEKK3 PB1 HTS 131, MEKK2mut PB1 HTS 6, IMP-1 inh 0 and MEKK2 WT-MEK5 0.0*.
For CC(=O)Nc1ccc(NC(=O)CN2CCN(c3ccccn3)CC2)cc1 the results were VIM-2 inh -1, MEKK3 PB1 HTS 89, MEKK2mut PB1 HTS -18, IMP-1 inh 1 and MEKK2 WT-MEK5 92.
N=C1/C(=C\c2ccc(-c3ccc(C(=O)O)cc3)o2)C(=O)N=C2SC=C(c3ccccc3)N12 was read as VIM-2 inh 1, MEKK3 PB1 HTS 95, MEKK2mut PB1 HTS -7, IMP-1 inh 11* and MEKK2 WT-MEK5 89.
Cc1cc(-c2nn(C)c(=O)c3ccccc23)cc(C)c1O was read as VIM-2 inh 9.2*, MEKK3 PB1 HTS 97, MEKK2mut PB1 HTS -3, IMP-1 inh -1 and MEKK2 WT-MEK5 92.
For CCOC(=O)C1CCN(C(=O)NS(=O)(=O)c2ccc(C)cc2)CC1 the results were VIM-2 inh 0, MEKK3 PB1 HTS 105, MEKK2mut PB1 HTS -6, IMP-1 inh 9.6* and MEKK2 WT-MEK5 95.
COc1cc(CNCCO)cc(Br)c1OCc1ccccc1Cl was read as VIM-2 inh 2 and IMP-1 inh -2.
`O=C1C(Cl)=C(Nc2ccccc2O)C(=O)N1c1ccccc1` gave VIM-2 inh 9.3*, MEKK3 PB1 HTS 98, MEKK2mut PB1 HTS -4, IMP-1 inh -5 and MEKK2 WT-MEK5 97.
`COc1ccc(Cn2c(-c3ccc(OC)cc3)n[nH]c2=S)cc1` gave VIM-2 inh 11*, MEKK3 PB1 HTS 104, MEKK2mut PB1 HTS 6, IMP-1 inh -3 and MEKK2 WT-MEK5 106.
O=C(Nc1ccc(NC(=O)c2ccccc2Cl)cc1)c1cccnc1 was read as VIM-2 inh 0, MEKK3 PB1 HTS 39*[inhibitor], MEKK2mut PB1 HTS -28, IMP-1 inh 1 and MEKK2 WT-MEK5 53*[inhibitor].
`C/C(O)=c1/c(=O)nc2cccc3c2=c1c1ccccc1c3=O` gave VIM-2 inh 10*, MEKK3 PB1 HTS 99, MEKK2mut PB1 HTS 7, IMP-1 inh 4 and MEKK2 WT-MEK5 100.
For Cc1ccc(C)c(OCCCN2CCc3ccccc3C2)c1 the results were VIM-2 inh 0, MEKK3 PB1 HTS 98, MEKK2mut PB1 HTS 7, IMP-1 inh -1 and MEKK2 WT-MEK5 117.
For S=c1[nH]nc(-c2ccc3c(c2)OCO3)n1-c1ccccc1 the results were VIM-2 inh 11*, MEKK3 PB1 HTS 104, MEKK2mut PB1 HTS 19, IMP-1 inh -4 and MEKK2 WT-MEK5 120.
